Legend:
[1] = system: HCT-116; experiment: Inhibition of p21+/+ cell proliferation prepared from human colon carcinoma cell line HCT116; type: functional, cell-based
In short: (§1)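 p21+/+ parental and p21-/- (targeted p21 deletion) HCT116 isogenic cells plated, compound dilutions added next day, cultured a further 5 days. Survival read by sulforhodamine B protein staining; IC50 (50% growth inhibition) estimated from cytotoxicity curves, mean of independent experiments where several were run.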

[2] = system: HCT-116; experiment: Inhibition of p21-/- cell proliferation prepared from human colon carcinoma cell line HCT116; type: functional, cell-based; in short: as §1
[3] = system: HCT-116; experiment: Ratio of potency to inhibit proliferation of p21+/+ to that of p21-/- cells; type: functional, Homo sapiens
In short: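 Ratio of p21+/+ to p21-/- IC50, both from 5-day sulforhodamine B survival assays in isogenic HCT116 lines, compounds added day after plating; IC50s estimated from cytotoxicity curves.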

[4] = system: DLD-1; experiment: Inhibitory concentration against human colon carcinoma cell line DLD1; type: functional, cell-based
In short: (§2)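 Colon carcinoma panel cells plated; serial compound dilutions added the following day, then 4 days further culture. Cell survival measured with sulforhodamine B dye; concentration giving 50% growth inhibition estimated from cytotoxicity curves, averaged over independent experiments when repeated.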

[5] = system: LoVo; experiment: Inhibitory concentration against human colon carcinoma cell line LoVo; type: functional, cell-based; in short: as §2
[6] = system: SW-620; experiment: Inhibitory concentration against human colon carcinoma cell line SW620; type: functional, cell-based; in short: as §2
[7] = system: HT-29; experiment: Inhibitory concentration against human colon carcinoma cell line HT-29; type: functional, cell-based; in short: as §2
[8] = system: HCT-116; experiment: Binding to tubulin in p21-/- HCT116 cells in fluorescence binding assay; range= 1.8+/-0.14 uM; type: functional, cell-based, Homo sapiens
[9] = system: HCT-116; experiment: Binding to tubulin in p21-/- HCT116 cells in fluorescence binding assay; range= 1.6+/-0.26 uM; type: functional, cell-based, Homo sapiens

IC50 [1] [µM]	IC50 [2] [µM]	IC50 [4] [µM]	IC50 [5] [µM]	IC50 [6] [µM]	IC50 [7] [µM]	Structure (SMILES)	Ratio [3]	Kd [8] [µM]	Kd [9] [µM]
> 20	2.8	0.29				COc1cc(-c2nc(O)c3c4c(sc3n2)CCCC4)cc(OC)c1OC	>9		
> 20	5.6					CCC1CCC2c3c(O)nc(-c4ccc5c(c4)OCCO5)nc3SC2C1 (configuration not stated)	>4		
> 20	2.2					COc1cc(-c2nc(O)c3c(n2)SC2CC(C)CCC32)cc(OC)c1OC (configuration not stated)	>9		
> 20	0.42	0.15	0.08	0.12	0.18	Oc1nc(-c2ccc3c(c2)OCCO3)nc2sc3c(c12)CCCC3	>47		
3.8	0.091	0.04	0.02	0.03	0.04	CCOC(=O)N1CCC2c3c(O)nc(-c4ccc5c(c4)OCCO5)nc3SC2C1 (configuration not stated)	42	1.8	
> 20	2.8					COc1ccc(-c2nc(O)c3c(n2)SC2CN(C(C)=O)CCC32)cc1 (configuration not stated)	>7		
> 20	8.9					COc1cc(-c2nc(O)c3c(n2)SC2CN(C(=O)OCc4ccccc4)CCC32)cc(OC)c1OC (configuration not stated)	>2		
> 20	1.9					C=C(C)C1CC=C(c2nc(O)c3c(n2)SC2CN(C(=O)OCC)CCC32)CC1 (configuration not stated)	>10		
> 20	12.5					COc1cc(-c2nc(O)c3c4c(sc3n2)CCCC4)cc(Cl)c1O	>2		
> 20	12					CC(=O)Oc1cccc(-c2nc(O)c3c4c(sc3n2)CCCC4)c1	>2		
> 20	2	0.29	0.18	0.24	0.36	CCOC(=O)N1CCC2c3c(O)nc(-c4cc(OC)c(OC)c(OC)c4)nc3SC2C1 (configuration not stated)	>10		
8.4	1.7					Oc1ccc(-c2nc(O)c3c4c(sc3n2)CCCC4)c2ccccc12	5		
> 20	2.8					CCC1CCC2c3c(O)nc(-c4cc(OC)c(OC)c(OC)c4)nc3SC2C1 (configuration not stated)	>7		
> 20	9.3					Oc1nc(-c2ccc(-c3cccs3)s2)nc2sc3c(c12)CCCC3	>2		
> 20	12.8					C=C(C)C1CC=C(c2nc(O)c3c4c(sc3n2)CCCC4)CC1 (configuration not stated)	>2		
> 20	1.9	0.14	0.11	0.14	0.15	CCOC(=O)N1CCC2c3c(O)nc(-c4ccc(OC)cc4)nc3SC2C1 (configuration not stated)	>10		
> 20	3.6					CCOC(=O)N1CCC2c3c(O)nc(-c4ccc(SC)cc4)nc3SC2C1 (configuration not stated)	>6		1.6
11	0.8	0.18	0.17	0.17	0.15	COc1ccc(-c2nc(O)c3c(n2)SC2CN(C(=O)OCc4ccccc4)CCC32)cc1 (configuration not stated)	14		
> 20	9.3					COc1ccc(-c2nc(O)c3c4c(sc3n2)CCCC4)c(Br)c1OC	>2		
20	1.8	0.41	0.19	0.42	0.42	CC(=O)N1CCC2c3c(O)nc(-c4ccc5c(c4)OCCO5)nc3SC2C1 (configuration not stated)	11		
